The text below walks through data of ChEMBL document CHEMBL3525987, “Assessment of exposure of metabolites in preclinical species and humans at steady state from the single-dose radiolabeled absorption, distribution, metabolism, and excretion studies: a case study” (Drug Metab Dispos, 2012).

Each structure is given as a SMILES string.

What all share (settings): in vivo
Series [1] has as its system Homo sapiens. Nature of the series: Tmax as total radioactivity in human plasma at 100 mg, po administered as single dose by LC-MS/MS analysis. The format is ADME, organism-based. The arrangement: dosed compound name [14C]lixivaptan. In outline: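 Single oral 100 mg [14C]drug to healthy male volunteers; plasma at 0.25-144 h. Parent by validated LC-MS/MS, total radioactivity by LSC as ng-equiv/ml; Tmax from observed data; t1/2 = 0.693/kel from log-linear terminal regression.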

For series [2], the system named is Rattus norvegicus. Nature of the series: AUC(0 to infinity) as total radioactivity in female Sprague-Dawley rat plasma at 10 mg/kg, po administered as single dose via gavage […]. The format is ADME, organism-based. On the set-up: time infinity, dose 10 mg/kg, dosed compound name [14C]lixivaptan, route oral. In outline: (§1)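 Jugular-cannulated Sprague-Dawley rats (5/gender) were fasted 18 h and gavaged once with 10 mg/kg [14C]lixivaptan suspended in water/pluronic F68. K2EDTA blood was taken at 0.25–168 h, with donor blood replaced from 1 h on. Total radioactivity was read by LSC (ng-equiv/ml) and parent by validated LC-MS/MS. Noncompartmental Cmax, log-linear kel and trapezoidal AUC followed.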

In series [3] the test system is Rattus norvegicus. Nature of the series: Drug recovery in cage wash/debris of male Sprague-Dawley rat at 10 mg/kg, po administered as single dose via gavage measured after 168 hrs by liquid scintillation counting. Type of series: ADME, organism-based. On the set-up: dose 10 mg/kg, dosed compound name [14C]lixivaptan, route oral. The method, boiled down: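 Intact SD rats (3/gender) dosed by gavage with [14C]drug 10 mg/kg (10 ml/kg, pluronic F68/water), housed in metabolism cages; urine and feces at 0-8, 8-24 h, then every 24 h to 7 days. Urine counted by LSC; feces homogenized 20% w/w in water, combusted, trapped CO2 counted; cage wash/debris included; % of dose.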

Series [4] has as its system Rattus norvegicus. Description: Total Drug recovery in male Sprague-Dawley rat at 10 mg/kg, po administered as single dose via gavage measured after 168 hrs by liquid scintillation counting. The format is ADME, organism-based. The arrangement: dose 10 mg/kg, dosed compound name [14C]lixivaptan, route oral. In outline: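 Intact rats, 3/gender, given [14C]drug as a suspension in deionized water with pluronic F68 (10 ml/kg, ~29.8 μCi/mg), fasted 18 h before dosing, fed 4 h after. Urine and feces collected at 0-8, 8-24 h, then every 24 h for 7 days. Feces homogenized, combusted and counted; urine counted by LSC in duplicate. Recovery is % of dose, including cage wash/debris.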

A short description of series [5]: Drug recovery in urine of male beagle dog at 10 mg/kg, po administered as single dose via gavage measured after 168 hrs by liquid scintillation counting. Type of series: ADME, organism-based, Canis lupus familiaris. The arrangement: dose 10 mg/kg, dosed compound name [14C]lixivaptan, route oral. In outline:
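Four male beagles got 10 mg/kg (2 ml/kg) [14C]drug suspension (5.0 mg/ml, pluronic F68/water, 1.04 µCi/mg) by gavage. Urine and feces collected over dry ice at 0-8, 8-24 h, then every 24 h to 7 days; urine by LSC, fecal homogenates combusted then LSC; cage wash/debris included; % of dose.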

The test system of series [6] is Homo sapiens. Description: AUC (0 to 24 hrs) in human at 100 mg, po administered as single dose. Type of series: ADME, organism-based, Plasma. On the set-up: time < 24 hr, dose 100 mg, route oral, dosed compound name [14C]lixivaptan. In outline: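 Healthy young men fasted 10 h and took one oral dose of [14C]lixivaptan, 100 mg (200 µCi) as two capsules with water, eating 4 h later. Plasma from each subject at 0.5, 2, 4, 8, 12, 24 and 36 h was acetonitrile-extracted and profiled by C18 radio-HPLC (formic acid/acetonitrile gradient) with flow detection. Component concentrations were % of radioactivity × total plasma radioactivity, giving AUC0-24 in ng-equiv.h/ml.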

The subject of series [7] is Canis familiaris. Description: Total Drug recovery in male beagle dog at 10 mg/kg, po administered as single dose via gavage measured after 168 hrs by liquid scintillation counting. The format is ADME, organism-based, Canis lupus familiaris. The arrangement: dose 10 mg/kg, dosed compound name [14C]lixivaptan, route oral. In outline: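 Four male dogs, fasted 18 h, given [14C]drug by gavage as a 5.0 mg/ml suspension in pluronic F68/deionized water (2 ml/kg, 1.04 μCi/mg), followed by a 10 ml water rinse. Urine and feces collected frozen over dry ice at 0-8, 8-24 h, then every 24 h for 7 days. Feces combusted before LSC; total includes cage wash/debris.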

Series [8] concerns Rattus norvegicus. Description: Tmax as total radioactivity in male Sprague-Dawley rat plasma at 10 mg/kg, po administered as single dose via gavage by LC-MS/MS analysis. The format is ADME, organism-based. On the set-up: dose 10 mg/kg, dosed compound name [14C]lixivaptan, route oral. The method, boiled down: (§2)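 Jugular-vein cannulated SD rats (5/gender) given gavage [14C]drug 10 mg/kg in pluronic F68/water; K2EDTA blood 0.25-168 h with donor blood replacement. Parent by validated LC-MS/MS, radioactivity by LSC; Tmax observed; t1/2 = 0.693/kel by terminal log-linear regression.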

In series [9] the test system is Rattus norvegicus. Nature of the series: AUC(0 to infinity) as total radioactivity in male Sprague-Dawley rat plasma at 10 mg/kg, po administered as single dose via gavage […]. On the set-up: time infinity, dose 10 mg/kg, dosed compound name [14C]lixivaptan, route oral. Type of series: ADME, organism-based. The method, boiled down:
as §1

Series [10] relates to Rattus norvegicus. Nature of the series: Half life as total radioactivity in female Sprague-Dawley rat plasma at 10 mg/kg, po administered as single dose via gavage by LC-MS/MS analysis. The format is ADME, organism-based. On the set-up: dose 10 mg/kg, dosed compound name [14C]lixivaptan, route oral. In outline:
as §2

Series [11] has as its system Rattus norvegicus. Description: AUC(0 to t) as total radioactivity in female Sprague-Dawley rat plasma at 10 mg/kg, po administered as single dose via gavage by LC-MS/MS analysis. The arrangement: dose 10 mg/kg, dosed compound name [14C]lixivaptan, route oral. The format is ADME, organism-based. In outline:
as §1

Series [12] relates to Canis familiaris. Description: AUC(0 to t) as total radioactivity in male beagle dog plasma at 10 mg/kg, po administered as single dose by LC-MS/MS analysis. The format is ADME, organism-based, Canis lupus familiaris. The arrangement: dose 10 mg/kg, dosed compound name [14C]lixivaptan, route oral. In outline: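 Four male beagles were fasted 18 h and gavaged once with 10 mg/kg (2 ml/kg) [14C]lixivaptan as a 5.0 mg/ml water/pluronic F68 suspension. Jugular K2EDTA blood was sampled from 0.25 to 168 h. Plasma total radioactivity was counted by LSC as ng-equiv/ml and lixivaptan by validated LC-MS/MS. Noncompartmental Cmax, t1/2 and trapezoidal AUC were derived.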

In series [13] the test system is Homo sapiens. Description: Drug level in human plasma at 100 mg, po administered as single dose measured after 24 hrs by liquid scintillation counting. The format is ADME, organism-based. The arrangement: dosed compound name [14C]lixivaptan. The method, boiled down:
(§3)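 Healthy male volunteers fasted ≥10 h, given single oral 100 mg (200 µCi) [14C]drug as two 50-mg capsules with 250 ml water. Plasma (from ~50 ml blood) at 0.5, 2, 4, 8, 12, 24, 36 h, profiled per subject. Acetonitrile extraction, C18 radio-HPLC with 0.2% formic acid acetonitrile/water gradient, on-line radioactivity detection as % plasma radioactivity; ng-equiv/ml from % × total radioactivity.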

The test system of series [14] is Homo sapiens. Nature of the series: Drug level in human plasma at 100 mg, po administered as single dose measured after 36 hrs by liquid scintillation counting. The format is ADME, organism-based. On the set-up: dosed compound name [14C]lixivaptan. In outline: as §3
Series [15] has as its system Rattus norvegicus. Description: Drug level in female Sprague-Dawley rat plasma at 10 mg/kg, po administered as single dose via gavage measured after 8 hrs by liquid scintillation counting. The format is ADME, organism-based. The arrangement: dose 10 mg/kg, dosed compound name [14C]lixivaptan, route oral. The method, boiled down: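 Sprague-Dawley rats (9/gender) were fasted 18 h and gavaged once with [14C]lixivaptan at 10 mg/kg (10 ml/kg), about 29.8 µCi/mg, suspended in deionized water with pluronic F68. Plasma came by cardiac puncture under isoflurane at 1, 8 and 24 h (3/gender/time) and was extracted twice with 2 volumes of acetonitrile. C18 radio-HPLC with a flow scintillation detector gave percent of plasma radioactivity per peak.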

For series [16], the system named is Canis familiaris. Description: Drug level in beagle dog plasma at 10 mg/kg, po administered as single dose measured after 24 hrs by liquid scintillation counting. The format is ADME, organism-based, Canis lupus familiaris. The arrangement: dose 10 mg/kg, dosed compound name [14C]lixivaptan, route oral. In outline:
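Four male beagles fasted 18 h were gavaged once with [14C]lixivaptan at 10 mg/kg (2 ml/kg). The 5.0 mg/ml suspension was in deionized water with pluronic F68 (1.04 µCi/mg). Jugular K2EDTA plasma was taken at 2, 8 and 24 h and extracted twice with 2 volumes of acetonitrile. Profiling used C18 radio-HPLC (ammonium formate/acetonitrile gradient) with on-line flow scintillation detection. Each peak is reported as percent of plasma radioactivity.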

A word on the Tmax: it is the time at which the peak concentration occurs. For `Cc1ccc(F)cc1[14C](=O)Nc1ccc(C(=O)N2Cc3cccn3Cc3ccccc32)c(Cl)c1`, the Tmax in the series on Homo sapiens [1] stood at 1.2 h; in the series with Rattus norvegicus [8] it was 3.2 h. Also, the AUC was found to be 37200 ng.Eq.hr/ml in the series on Rattus norvegicus [2], 1860 ng.Eq.hr/ml with Homo sapiens [6] and 67100 ng.Eq.hr/ml in the series on Rattus norvegicus [9]. For the same compound, the Radiolabel recovery with Rattus norvegicus [3] came to 2.2%; with Rattus norvegicus [4], 99%; in [5], 7.95%; with Canis familiaris [7] it was 95.9%. Further, in the series on Rattus norvegicus [10], the t1/2 stood at 33.6 h. Moreover, the figures for the AUCt with Rattus norvegicus [11] and in the series on Canis familiaris [12] were 36700 ng.Eq.hr/ml and 82800 ng.Eq.hr/ml, respectively. For the same compound, the Compound recovery in the series with Homo sapiens [13] was 5.5%; in the series on Homo sapiens [14], 3.6%; in the series with Rattus norvegicus [15], 12.2%; in the series with Canis familiaris [16], 7.4%.
